These results are taken from ChEMBL document CHEMBL3792385, “Identification and Evaluation of Antiepileptic Activity of C21 Steroidal Glycosides from the Roots of Cynanchum wilfordii” (2016).

Holding throughout (assay type): functional
For assay [1], the system named is Mus musculus. Description: Antiepileptic activity in KM mouse assessed as protection against maximal electroshock-induced seizures at 150 mg/kg, po administered 1 hr prior to electrical stimulation. In short, it runs like this: (§1)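 Male KM mice, 20 ± 2 g, dosed orally; vehicle-treated group as control. Read-out is protection rate against maximal electroshock-induced seizures. Graded doses of 25, 50, 75, 100 and 150 mg/kg were used. ED50 and 95% confidence interval were fitted to the Hill equation.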

Assay [2] has as its system Mus musculus. Put plainly: Antiepileptic activity in KM mouse assessed as protection against maximal electroshock-induced seizures at 50 mg/kg, po administered 1 hr prior to electrical stimulation. In short, it runs like this: as §1
The subject of assay [3] is Mus musculus. Description: Antiepileptic activity in KM mouse assessed as protection against maximal electroshock-induced seizures at 25 mg/kg, po administered 1 hr prior to electrical stimulation. The procedure, abridged:
as §1

Assay [4] relates to Mus musculus. Description: Antiepileptic activity in po dosed KM mouse assessed as protection against maximal electroshock-induced seizures administered 1 hr prior to electrical stimulation. The procedure, abridged:
as §1

Assay [5] relates to Mus musculus. Put plainly: Antiepileptic activity in KM mouse assessed as protection against maximal electroshock-induced seizures at 75 mg/kg, po administered 1 hr prior to electrical stimulation. The procedure, abridged:
as §1

For assay [6], the system named is Mus musculus. Put plainly: Antiepileptic activity in KM mouse assessed as protection against maximal electroshock-induced seizures at 100 mg/kg, po administered 1 hr prior to electrical stimulation. In short, it runs like this:
as §1

For assay [7], the system named is Mus musculus. Description: Antiepileptic activity in po dosed KM mouse assessed as protection against maximal electroshock-induced seizures administered 30 mins prior to electrical stimulation. The procedure, abridged: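 Male KM mice (20 ± 2 g) were given compound orally, with a vehicle control group. Screening used 100 mg/kg, and dose–response series used 25, 50, 75, 100 and 150 mg/kg. The read-out was the percentage of mice protected from MES-induced seizures. ED50 and 95% confidence intervals were derived by Hill-equation fitting.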

On to `CC[C@@H](C)C(=O)O[C@@H](C)[C@]1(O)CC[C@@]2(O)[C@]1(C)[C@H](OC(=O)/C=C/c1ccccc1)C[C@@H]1[C@@]3(C)CC[C@H](O[C@@H]4C[C@@H](OC)[C@@H](O[C@H]5C[C@H](OC)[C@H](O[C@H]6C[C@H](OC)[C@H](O[C@H]7C[C@@H](OC)[C@@H](O)[C@H](C)O7)[C@@H](C)O6)[C@H](C)O5)[C@H](C)O4)CC3=CC[C@]12O`, for which, in assay [1], the inhibition in vivo at 150 mg/kg was 100%. The inhibition in vivo at 50 mg/kg in assay [2] came to 50%. In assay [3], the inhibition in vivo at 25 mg/kg was 20%. Further, the ED50 in assay [4] stood at 48.5 mg/kg. The inhibition in vivo at 75 mg/kg in assay [5] was determined as 70%. In assay [6], the inhibition in vivo at 100 mg/kg stood at 90%.

In the case of `CO[C@H]1C[C@H](O[C@H]2[C@@H](OC)C[C@H](O[C@H]3CC[C@@]4(C)C(=CC[C@]5(O)[C@@H]4C[C@@H](OC(=O)/C=C(\C)C(C)C)[C@@]4(C)[C@]5(O)CC[C@@]4(O)C(C)=O)C3)O[C@@H]2C)O[C@@H](C)[C@H]1O[C@H]1C[C@H](OC)[C@H](O[C@H]2O[C@@H](CO)[C@H](O)[C@@H](O)[C@@H]2O)[C@@H](C)O1`, the ED50 in assay [4] was > 200 mg/kg.

Take `CO[C@H]1C[C@H](O[C@H]2CC[C@@]3(C)C(=CC[C@]4(O)[C@@H]3C[C@@H](OC(=O)/C=C(\C)C(C)C)[C@@]3(C)[C@]4(O)CC[C@@]3(O)C(C)=O)C2)O[C@H](C)[C@H]1O[C@@H]1C[C@@H](OC)[C@@H](O[C@H]2C[C@H](OC)[C@H](O[C@@H]3C[C@H](OC)[C@H](O[C@H]4O[C@@H](CO)[C@H](O)[C@@H](O)[C@@H]4O)[C@@H](C)O3)[C@@H](C)O2)[C@@H](C)O1`: in assay [4], the ED50 was > 200 mg/kg.

For `CO[C@H]1C[C@H](O[C@H]2[C@H](C)O[C@H](O[C@H]3CC[C@@]4(C)C(=CC[C@]5(O)[C@@H]4C[C@@H](OC(=O)/C=C/c4ccccc4)[C@@]4(C)[C@]5(O)CC[C@@]4(O)[C@H](C)OC(=O)c4cccnc4)C3)C[C@H]2OC)O[C@@H](C)[C@H]1O[C@H]1C[C@H](OC)[C@H](O[C@H]2C[C@@H](OC)[C@@H](O)[C@H](C)O2)[C@@H](C)O1`, the ED50 in assay [4] was 88.1 mg/kg. For the same compound, the inhibition in vivo at 100 mg/kg in assay [6] was 55.5%.

For `CO[C@H]1C[C@@H](O[C@H]2[C@H](C)O[C@H](O[C@H]3[C@@H](C)O[C@H](O[C@H]4[C@@H](OC)C[C@H](O[C@@H]5CC[C@]6(C)C(=CC[C@@]7(O)[C@H]6C[C@H](O)[C@]6(C)[C@@]7(O)CC[C@]6(O)C(C)=O)C5)O[C@@H]4C)C[C@H]3OC)C[C@H]2OC)O[C@H](C)[C@H]1O`, in assay [4], the ED50 was > 200 mg/kg.

`CO[C@H]1C[C@@H](O[C@H]2[C@H](C)O[C@H](O[C@H]3[C@@H](C)O[C@H](O[C@H]4[C@@H](OC)C[C@H](O[C@@H]5CC[C@]6(C)C(=CC[C@@]7(O)[C@H]6C[C@H](OC(C)=O)[C@]6(C)[C@@]7(O)CC[C@]6(O)C(C)=O)C5)O[C@@H]4C)C[C@H]3OC)C[C@H]2OC)O[C@H](C)[C@H]1O`: in assay [4], the ED50 was > 200 mg/kg.

`CO[C@H]1C[C@@H](O[C@H]2[C@H](C)O[C@H](O[C@H]3[C@@H](C)O[C@H](O[C@H]4[C@@H](OC)C[C@H](O[C@@H]5CC[C@]6(C)C(=CCC(=O)[C@H]6C[C@H](OC(=O)/C=C/c6ccccc6)[C@]6(C)C(=O)CC[C@]6(O)[C@@H](C)OC(C)=O)C5)O[C@@H]4C)C[C@H]3OC)C[C@H]2OC)O[C@H](C)[C@H]1O`: the ED50 in assay [4] is > 200 mg/kg.

In the case of `CO[C@H]1C[C@@H](O[C@H]2[C@H](C)O[C@H](O[C@H]3[C@@H](C)O[C@H](O[C@H]4[C@@H](OC)C[C@H](O[C@@H]5CC[C@]6(C)C(=CC[C@@]7(O)[C@H]6C[C@H](OC(=O)/C=C/c6ccccc6)[C@]6(C)[C@@]7(O)CC[C@]6(O)C(C)=O)C5)O[C@@H]4C)C[C@H]3OC)C[C@H]2OC)O[C@H](C)[C@H]1O`, the ED50 in assay [4] was 72.3 mg/kg. For the same compound, in assay [6], the inhibition in vivo at 100 mg/kg turned out to be 70%.

`CO[C@H]1C[C@@H](O[C@H]2[C@H](C)O[C@H](O[C@H]3[C@@H](C)O[C@H](O[C@H]4[C@@H](OC)C[C@H](O[C@@H]5CC[C@]6(C)C(=CC[C@@]7(O)[C@H]6C[C@H](OC(=O)/C=C(\C)C(C)C)[C@]6(C)[C@@]7(O)CC[C@]6(O)C(C)=O)C5)O[C@@H]4C)C[C@H]3OC)C[C@H]2OC)O[C@H](C)[C@H]1O`: the ED50 in assay [4] stood at 124 mg/kg. The inhibition in vivo at 100 mg/kg in assay [6] came out at 40%.

Take `CO[C@H]1C[C@H](O[C@@H]2[C@H](C)O[C@@H](O[C@H]3[C@@H](OC)C[C@H](O[C@H]4CC[C@@]5(C)C(=CC[C@]6(O)[C@@H]5C[C@@H](OC(=O)/C=C/c5ccccc5)[C@@]5(C)[C@]6(O)CC[C@@]5(O)C(C)=O)C4)O[C@@H]3C)C[C@@H]2OC)O[C@H](C)[C@H]1O`: the ED50 in assay [4] is 95.3 mg/kg. For the same compound, the inhibition in vivo at 100 mg/kg in assay [6] came out at 60%.

For the compound `CCOC(=O)Nc1ccc(NCc2ccc(F)cc2)cc1N` [EZOGABINE], the ED50 in assay [7] stood at 15 mg/kg.
